Where “and” joins values, the source holds several entries; their conditions need not be identical. Equal values may be shown once. Entries after “also recorded” stand apart in the source; their conditions may differ.
Key:
CaM [1] = assay: CaM/D-CMBD binding by Dansyl fluorescence
Outline: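 N-terminally Dansyl-labelled Nox5β CMBD peptide (residues 671–689) was titrated with CaM at room temperature. Excitation was 335 nm, with 2/5 nm slits. Buffer was 50 mM Tris, pH 7.5, with 2 mM Ca²⁺ or 1 mM EDTA. Emission maxima and intensity changes were recorded and fitted following earlier work. Values are mean ± SD of at least three runs.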

[2] = Size-exclusion chromatography, oligomeric states; format: physicochemical
Outline: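 HPLC gel filtration of amylose-purified MBP-fused NOX5 dehydrogenase domain, run against CaM and BSA references. Column equilibrated in Tris pH 7.5 (50 mM per figure legends, 20 mM per methods) with 0.2 M NaCl (0.2–0.5 M range), plus 2 mM Ca²⁺ or 1 mM EDTA. Runs at 1.0 mL/min with 280 nm detection. 2 M urea added to partially dissociate oligomers. Species assigned by elution time.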

CaM [3] = assay: CaM interaction by size-exclusion chromatography; format: binding; conditions: D-CMBD with CaM; for Complex with CaM in SEC, Ca^2+: 0.2 M NaCl, 2 mM Ca^2+
Outline: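 HPLC size-exclusion used a Shodex KW802.5 column at 1.0 mL/min with 280 nm detection. Buffer was Tris, pH 7.5, with 0.2 M NaCl (range 0.2–0.5 M) plus 2 mM Ca²⁺ or 1 mM EDTA. Samples were filtered through 0.45 μm. MBP-DH constructs, alone or mixed with CaM or Dansyl-CaM, were compared with BSA. Collected fractions were assayed for Dansyl fluorescence.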

CaM [4] = assay: CaM/CMBD binding by Trp fluorescence
CaM [5] = assay: CaM/CMBD binding by Trp fluorescence anisotropy; conditions: Ca^2+
Outline: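 Trp anisotropy of 1 μM CMBD peptide (residues 671–689) was recorded during CaM titration. Excitation was 280 or 295 nm, and excitation and emission slits were both 10 nm, with polarizers. Buffer was 50 mM Tris, pH 7.5, 2 mM Ca²⁺, at room temperature. Anisotropy values were fitted following earlier work. Values are mean ± SD of at least three runs.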

CaM [6] = assay: CaM/CMBD binding by isothermal titration calorimetry
Outline: (§1)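 ITC was run on a VP-ITC at 25 °C in 50 mM Tris, 2 mM Ca²⁺, pH 7.5, with 0.15–0.25 M NaCl added for salt studies. Injections were 5 or 10 μL over 10 or 20 s, spaced 120 s. Heat of dilution (titrant into buffer) was subtracted. Data were fitted with a one-set-of-sites model. Back-titration used 250 μM CaM into 40 μM CMBD. Values are mean ± SD.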

NCaM = assay: CMBD/NCaM binding by isothermal titration calorimetry; conditions: CMBD titrated into NCaM; 50 mM Tris, pH 7.5, 2 mM Ca^2+, 25 °C; mean ± SD
Outline: as §1

CCaM = assay: CMBD/CCaM binding by isothermal titration calorimetry; conditions: CMBD titrated into CCaM; 50 mM Tris, pH 7.5, 2 mM Ca^2+, 25 °C; mean ± SD
Outline: as §1

D-CaM = assay: CMBD binding to Ca^2+-D-CaM by fluorescence; conditions: CMBD added to 2 μM D-CaM, 50 mM Tris, 2 mM Ca^2+, pH 7.5
Outline: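 D-CaM (Dansyl-labelled calmodulin) was excited at 335 nm, with excitation and emission slits of 2 and 5 nm, on a temperature-controlled fluorometer. Emission spectra were followed during titration with MBP-fused Nox5 dehydrogenase (DH) constructs or CMBD peptide. Buffer was 50 mM Tris, pH 7.5, with 2 mM Ca²⁺. Fits of intensity changes followed earlier work. Each measurement was done at least three times using 2–3 protein batches.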

CaM [7] = conditions: Ca^2+-CaM; ref [11]; cited from earlier work
CaM [8] = conditions: titration curve inflection point; ref [18]; cited from earlier work
CaM [9] = conditions: ref [17]; cited from earlier work
Nox5 = conditions: peptide from the scaffold domain of Cav-1; ref [13]; cited from earlier work
nitric oxide synthase = conditions: Cav-1p residues 82–101; ref [26]; cited from earlier work

## H2NRPDWSKVFQKVAAEKKGKVCOOH [D-CMBD]
CaM [1]; 2 μM D-CMBD titrated with CaM, Dansyl fluorescence, 50 mM Tris, pH 7.5, 2 mM Ca^2+, room temperature, mean ± SD
  Stoichiometry n[Peptide]/[Protein], CaM/D-CMBD: 2.11 and 2.11 ± 0.11
CaM [1]; Ca^2+
  Dansyl emission maximum, D-CMBD alone: 550 nm
  Dansyl emission maximum, D-CMBD with CaM: 518 nm
  Dansyl intensity increase on CaM binding: ~8 fold
CaM [1]; absence of Ca^2+ (EDTA), estimated, diminished in a higher ionic strength
  Binding affinity in the absence of Ca^2+: ~10^5 M^-1
[2]; KW802.5 column, 1.0 mL/min, 0.2 M NaCl, 1 mM EDTA, pH 7.5
  SEC elution time, EDTA / apo: 25.67 min
[2]; KW802.5 column, 1.0 mL/min, 0.2 M NaCl, 2 mM Ca^2+, pH 7.5
  SEC elution time, Ca^2+: 29.31 min
CaM [3]; 1 mM EDTA
  Dansyl fluorescence in CaM fraction, absence of Ca^2+: No Dansyl fluorescence was found in the CaM fractions
CaM [3]
  Complex with CaM in SEC, Ca^2+: complexed with Ca^2+-CaM when a large excess of CaM was included

## Bovine serum albumin (BSA): Bovine serum albumin, SEC standard [reference compound]
[2]; 50 mM Tris, pH 7.5, 0.2 M NaCl, 66 kDa
  SEC elution time, BSA monomer: 8.57 min
[2]; 50 mM Tris, pH 7.5, 0.2 M NaCl, 132 kDa
  SEC elution time, BSA dimer: 7.76 min
[2]; 50 mM Tris, pH 7.5, 0.2 M NaCl, 198 kDa
  SEC elution time, BSA trimer: 7.23 min

## H2NRPDWSKVFQKVAAEKKGKVCOOH [CMBD]
CaM [4]; 330 nm, Ca^2+
  Equivalents of CaM to saturate binding (intensity): one
CaM [4]; Trp fluorescence upon addition of CaM, Ca^2+
  Emission maximum, CaM-bound CMBD: 330 nm
CaM [4]; Trp fluorescence, 50 mM Tris, pH 7.5, 1 mM EDTA
  CaM binding in the absence of Ca^2+ (CMBD): A similar finding using CMBD's Trp fluorescence was found in the absence of Ca^2+; also recorded: non-specific electrostatic interaction which is not biologically significant
CaM [4]; Trp fluorescence, blue shift, Ca^2+
  Wavelength shift on CaM binding: ~20 nm
CaM [5]; 1 μM CMBD with CaM
  Molar ratio at saturation (anisotropy): ~1.2
CaM [5]; 1 μM CMBD with CaM, emission 352 nm
  Trp anisotropy value (r), complexed with CaM (maximum): 0.136
CaM [5]; 1 μM CMBD, emission 352 nm
  Trp anisotropy value (r), peptide alone: 0.0405
CaM [6]; 250 μM CaM into 40 μM CMBD, 25 °C
  nCaM/CMBD, ITC back-titration: 0.56
CaM [6]; 0.1 − 0.25 M NaCl
  Effect of NaCl on binding: does not change significantly
CaM [6]; converted from nCaM/CMBD, 250 μM CaM into 40 μM CMBD, 25 °C, mean ± SD
  Stoichiometry n[peptide]/Protein (nCMBD/CaM), ITC CaM/CMBD (back-titration): 1.79 and 1.79 ± 0.11
CaM [6]; two CMBD peptides on half-domains of CaM
  Cooperativity of CMBD binding: no cooperativity was observed
NCaM
  Binding constant, ITC CMBD/NCaM: (2.42 ± 1.21) x 10^6 M^-1
CCaM
  Binding constant, ITC CMBD/CCaM: (9.50 ± 0.62) x 10^5 M^-1
CaM [3]
  Complex with CaM in SEC, Ca^2+: a stable Ca^2+-CaM/CMBD complex was formed in non-equilibrium system
D-CaM
  Intensity change, CMBD with D-CaM: very small intensity; also recorded: small intensity change
CaM [7]
  ANS fluorescence decrease of CaM/CMBD: ~3%
CaM [8]
  Ka, previous estimate: 4e+07 M⁻¹
  Stoichiometry, previous estimate: near unity stoichiometry
CaM [9]
  Binding mode in crystal structure: each of the two CMBD peptides is bound in the cleft formed in half-domain

## Cav-1P: peptide from the scaffold domain of Cav-1 (residues 82–101) (DGIWKASFTTFTVTKYWFYR; UniProt Q03135 82-101, looked up, fragment)
Nox5
  Effect on Nox5's superoxide-generating activity: inhibit the Nox5's superoxide-generating activity
Nitric oxide synthase
  Effect on NO production: inhibits the NO production

## hemoglobin [reference compound]
[2]; 0.2 M NaCl, same settings
  SEC elution time, reference protein: 9.51 min
